In publication PMC6129214 (Nature medicine, 2018):

How the values were obtained:
platelet aggregation [1] = experiment: Mouse ex vivo platelet aggregometry in PRP; conditions: ADP 1 μM, choline-supplemented mice
Summary of the method: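 Mice on a choline-supplemented (1% w/w) or control diet, with or without test compound in the diet (0.006% or 0.06% w/w, 2 weeks), are anaesthetized with ketamine 100 mg/kg and xylazine 10 mg/kg. Blood is drawn and PRP aggregation to 1 μM ADP is recorded as % of maximum amplitude per mouse. Plasma TMAO is also measured.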

[2] = tested on: carotid artery thrombus formation; experiment: FeCl3-induced carotid artery injury thrombosis model; assay type: in vivo, mice; conditions: DMB 1.3% v/v; 0.06% IMC or 0.006% FMC in diet
platelet aggregation [3] = experiment: Direct incubation of inhibitor with mouse PRP, platelet aggregometry; assay type: cell-based, mice; conditions: 20 µM, with or without ADP
plasma TMAO = experiment: Plasma TMAO levels; assay type: in vivo; conditions: mice on a choline-supplemented diet, data not shown

## CC(C)(C)CCO [DMB, 3,3-dimethyl-1-butanol]
Platelet aggregation [1]
  effect on choline diet-enhanced ADP-dependent platelet aggregation in PRP: significantly reduced
[2]
  effect on choline diet-induced rise in TMAO and in vivo rate of clot formation: attenuated
Platelet aggregation [3]
  effect of direct incubation on platelet aggregometry responses, mouse PRP: no effects

## Oc1ccc(/C=C/c2cc(O)cc(O)c2)cc1 [Resveratrol]
Plasma TMAO
  effect on plasma TMAO levels in vivo: showed no effect
